High-throughput results as filed in PubChem.
SENP7 inh – SENP7 protease inhibitors, primary screen, biochemical, luminescence, uHTS. AID 434973, 2010. inhibition, % at 5 µM. hit rate 1.5% among 330,000. Sentrin-specific protease 7 (Homo sapiens), Q9BQF6. recombinant SENP7, Z-RLRGG-aminoluciferin luminescence, 40 min;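 active means inhibition above about 50% at the single test dose, limit read from the data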;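 further: plate controls were DMSO with enzyme for no effect and no enzyme buffer wells for full effect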
Target sequence (Q9BQF6 706-1050 limits assumed): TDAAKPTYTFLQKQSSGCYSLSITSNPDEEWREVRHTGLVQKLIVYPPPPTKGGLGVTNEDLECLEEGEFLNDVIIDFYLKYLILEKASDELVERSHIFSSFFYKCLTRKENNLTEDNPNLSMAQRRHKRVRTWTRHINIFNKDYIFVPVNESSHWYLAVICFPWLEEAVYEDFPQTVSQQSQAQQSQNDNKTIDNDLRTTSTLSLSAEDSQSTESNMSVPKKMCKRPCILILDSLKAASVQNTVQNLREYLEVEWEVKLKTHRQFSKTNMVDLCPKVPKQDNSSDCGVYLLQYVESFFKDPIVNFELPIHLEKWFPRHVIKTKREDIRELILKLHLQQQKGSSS
UBC13 polyUb – UBC13 polyubiquitin chain formation inhibitors, primary screen, biochemical, TR-FRET, uHTS; inhibition, % at 20 µM; hit rate 0.47% among 330,000; AID 485273, 2010; in the data active means inhibition above about 45%, passing the limit was not always enough
Apaf1 inhib – inhibitors of human Apaf-1 apoptosome, primary screen, biochemical, DEVD-Rh110 fluorescence, uHTS; Apoptotic protease-activating factor 1 (Homo sapiens), O14727; reconstituted apoptosome caspase-3 activity; inhibition, % at 20 µM; hit rate 0.71% among 330,000; active means inhibition of at least 40% at 20 µM;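 further: plate controls were DMSO wells for no effect and DEVD-CHO caspase inhibitor wells for full effect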
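Assay system – apoptosome proteins · Medium – Hepes buffer, pH 7.5 · Also added – cytochrome c with DEVD-Rh110 · Timing – 30 min compound preincubation, 50 min activation, room temperature · Detection – Rh110 fluorescence, excitation 480 nm, emission 540 nm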
SENP8 block-1 – SENP8 protease inhibitors, primary screen, biochemical, luminescence. Sentrin-specific protease 8 (Homo sapiens), Q96LD8. purified SENP8, Z-RLRGG-aminoluciferin cleavage. inhibition, % at 10 µM. hit rate 1.2% among 330,000. AID 2540, 2010; in the data active means inhibition above about 50%
SENP6 inh – SENP6 protease inhibitors, primary screen, biochemical, luminescence, uHTS | Sentrin-specific protease 6 (Homo sapiens), Q9GZR1 | Recombinant SENP6 catalytic domain, aminoluciferin luminescence | inhibition, % at 10 µM | hit rate 1.8% among 330,000 | AID 2599, 2010;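 active means inhibition above about 50% at the single tested dose, limit read from the data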;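 further: plate controls were DMSO wells with enzyme for no effect and DMSO wells lacking enzyme for full effect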
SENP8 block-2 – human SENP8 protease inhibitors, primary screen, biochemical, fluorescence, Nedd8 protein substrate, uHTS. recombinant SENP8. inhibition, % at 20 µM. hit rate 0.64% among 360,000. AID 602440, 2012; in the data active means inhibition mostly above about 40%, no sharp cut-off; inactive means mostly below about 27%
SENP8 confirm – SENP8 protease inhibitors, retest, confirmation, biochemical, luminescence, single concentration; shares compounds with SENP7 inh; Recombinant SENP8, Z-RLRGG-aminoluciferin luminescence, 60 min; inhibition, % at 12.5 µM; hit rate 40% among 6,200; AID 488912, 2010;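 active means mean inhibition across replicates above about 50%, limit read from the data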
SENP6 confirm – SENP6 protease inhibitors, confirmation, biochemical, luminescence, single concentration. shares compounds with SENP7 inh. recombinant SENP6, Z-RLRGG-aminoluciferin luminescence. inhibition, % at 12.5 µM. hit rate 58% among 6,200. AID 488915, 2010
SENP7 confirm – SENP7 protease inhibitors, retest, confirmation, biochemical, luminescence, single concentration; hit rate 69% among 6,200; recombinant SENP7, Z-RLRGG-aminoluciferin luminescence, 40 min; shares compounds with SENP7 inh; inhibition, % at 12.5 µM
Casp3 select – caspase-3 protease inhibitors, confirmation, selectivity assay for SENP inhibitor project, biochemical, single concentration | shares compounds with SENP7 inh | hit rate 60% among 6,200 | AID 488918, 2010 | inhibition, % at 12.5 µM | purified caspase-3, Z-DEVD-aminoluciferin luminescence, 60 min;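 active means mean inhibition above about 50%, limit read from the data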;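 further: plate controls were enzyme with DMSO for no effect and wells without caspase-3 for full effect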
Target sequence (P42574 28-227 limits assumed): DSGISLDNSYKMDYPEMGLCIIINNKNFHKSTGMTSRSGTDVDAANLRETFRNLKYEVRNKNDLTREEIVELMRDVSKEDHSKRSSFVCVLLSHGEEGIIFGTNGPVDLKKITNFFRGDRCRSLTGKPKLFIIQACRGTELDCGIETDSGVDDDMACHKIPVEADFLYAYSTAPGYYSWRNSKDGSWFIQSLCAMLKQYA
Luc interf – luminescence interference (SENP counter-screen) | shares compounds with SENP7 inh | Pre-incubated SENP8/Z-RLRGG-aminoluciferin, luciferase luminescence interference | inhibition, % at 12.5 µM | hit rate 39% among 6,200;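 active means mean inhibition above about 50% when retested at one dose, limit read from the data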;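 further: plate controls were DMSO wells with completed reaction for no effect and substrate without enzyme for full effect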
An asterisk follows results filed as active; i = inactive; x = not tested or not shown. Compounds with a hit are over-represented: about 3% of the library has one in this group of screens.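 How the source made its calls, unless noted: active means mean inhibition above about 50% in the one-dose retest (limit read from the data); inactive means the rest.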

SMILES	SENP7 inh	UBC13 polyUb	Apaf1 inhib	SENP8 block-1	SENP6 inh	SENP8 block-2	SENP8 confirm	SENP6 confirm	SENP7 confirm	Casp3 select	Luc interf
N/C(=N\OC(=O)c1ccccc1Cl)c1cccnc1	57.2*	-1.2	1.3	41.3	65.3*	10.6	56.0*	53.5*	81.7*	79.2*	64.2*
O=C(Nc1ccc2ccccc2c1)c1cnccn1	74.7*	-22.2	15.0	42.0	65.3*	-13.3	52.3*	73.3*	91.8*	81.5*	31.4
CN1c2ccsc2C(O)=C(C(=S)Nc2ccc(F)c(Cl)c2)S1(=O)=O	6.7	-2.5	10.6	17.2	61.3*	-102.3	18.7	12.9	10.1	12.6	29.9
CC(/C=N/NC(=O)c1cccs1)=C\c1ccccc1	77.2*	-0.4	17.7	71.0*	2.8	-38.5	12.8	81.0*	92.8*	63.4*	19.5
Nc1c(-c2ccc(Cl)cc2)cnn1-c1ccccc1	93.3*	4.4	6.7	84.1*	87.3*	20.9	77.2*	76.8*	93.8*	84.4*	4.1
CC1(C)CC(=O)c2sc(NC(=O)c3ccccc3)nc2C1	56.9*	2.6	-6.5	55.3*	39.7	x	60.0*	51.2*	65.1*	75.0*	64.3*
Cc1occc1C(=O)N/N=C/c1cccc2ccccc12	92.1*	-10.1	11.0	88.7*	89.8*	13.6	56.0*	87.8*	99.7*	89.4*	14.1
COc1ccc(C)cc1NC(=O)CNC(C)C(=O)Nc1ccc(C(C)=O)cc1 (centres undefined)	-0.8	1.9	10.5	-10.7	-24.6	12.9	x	x	x	x	x
N/C(=N\N=C\c1ccc2c(c1)OCO2)c1nonc1N	98.2*	-6.6	6.1	94.7*	94.9*	15.8	95.2*	96.1*	101.3*	96.2*	64.0*
Cc1ccc(Cn2ccsc2=NC(=O)COC(=O)c2ccc(O)cc2O)cc1	23.2	2.7	11.1	40.8	74.0*	-3.1	57.1*	55.1*	78.9*	24.6	46.1
O=C(CCCc1ccccc1)Nc1cccc(C(=O)O)c1	92.8*	-3.2	4.1	81.9*	88.8*	8.5	92.7*	92.6*	100.0*	49.5	92.0*
COc1ccc2nc(NC(=O)c3ccoc3C)sc2c1	100.5*	16.0	0.4	96.9*	100.8*	-58.0	96.9*	99.8*	103.1*	98.5*	96.6*
Oc1ccc(Br)cc1-c1cc(-c2ccccc2F)[nH]n1	5.8	7.9	-0.2	-4.7	8.1	7.3	x	x	x	x	x
Nc1nc(N)c2ncn(C3C=CC(CO)C3)c2n1 (centres undefined)	x	x	x	x	x	2.8	x	x	x	x	x
CC(=O)Nc1cccc(OCC(=O)Nc2sccc2C(N)=O)c1	67.5*	16.8	-30.7	48.2	68.1*	4.0	40.2	48.4	86.3*	73.1*	28.4
O=C1NC(=S)SC1=Cc1ccc(F)cc1	x	x	x	x	x	28.2	x	x	x	x	x
O=C(Nc1ccccn1)c1sc2cccc(F)c2c1Cl	89.9*	10.5	-6.7	7.0	-17.5	-0.9	8.7	13.0	2.9	5.9	-1.2
CCN(CC)CCNc1ccc(C)c2sc3ccc(O)cc3c(=O)c12	x	x	x	x	x	29.5	x	x	x	x	x
OCCCNc1ncnc2sc3c(c12)CCN(Cc1ccccc1)C3	19.0	5.1	2.2	26.4	54.0*	-277.8	3.9	17.7	9.0	3.0	-0.7
COc1ccc(Cl)cc1NC(=S)NNC(=O)c1cccs1	81.3*	-9.7	7.9	65.7*	85.6*	-36.3	-2.0	-0.2	14.4	-1.6	26.8
COC(=O)[C@@]12C[C@@H](CC(=O)NCCCN3CCCC3=O)C(=O)N(CCc3ccc(OC)c(OC)c3)C1=CCC(C)(C)C2	x	x	x	x	x	23.8	x	x	x	x	x
Cc1[nH]c(=O)[nH]c(=O)c1/C=C/C(=O)O	-1.7	5.5	-10.4	0.8	-0.4	18.3	x	x	x	x	x
CCc1ccc(C(=O)NNc2ccc(F)cc2F)cc1	9.7	-0.2	-11.5	-4.0	-2.7	5.7	x	x	x	x	x
CN(C(=O)CSc1nc(-c2ccc(C(C)(C)C)cc2)c(C#N)c(=O)[nH]1)C1CCCCC1	0.2	5.4	36.7	3.2	2.8	-26.4	x	x	x	x	x
COc1cc(C)c(C(=O)Oc2cc(C)c(C(=O)O)c(O)c2C)c(O)c1C(=O)O	-1.2	-9.3	19.9	2.0	-2.8	-69.7	x	x	x	x	x
SMILES	SENP7 inh	UBC13 polyUb	Apaf1 inhib	SENP8 block-1	SENP6 inh	SENP8 block-2	SENP8 confirm	SENP6 confirm	SENP7 confirm	Casp3 select	Luc interf
COCCCNC(=O)c1ccccc1Oc1ccccc1	0.0	6.3	-21.1	3.1	-1.2	12.7	x	x	x	x	x
COCCOC(=O)CSc1ncccc1-c1nc2cc(C)c(C)cc2[nH]1	95.3*	8.6	-7.5	92.8*	21.0	-439.1	93.4*	95.6*	102.1*	96.3*	95.5*
CC1=C(C(=O)N2CCOCC2)C(c2ccc(OC(F)F)cc2)NC(=S)N1c1ccccc1 (centres undefined)	-8.6	-11.9	15.5	-3.2	-22.7	6.4	x	x	x	x	x
CCN(CC(=O)Nc1ccc(NC(C)=O)cc1)C(=O)/C=C/c1cn(-c2ccccc2)nc1-c1cccs1	-0.4	9.3	24.1	1.4	-6.1	i	x	x	x	x	x
Cc1ccnc(NC(=O)c2cc3cc(F)ccc3s2)c1	73.1*	3.1	14.3	73.1*	87.1*	-65.6	78.8*	78.2*	94.8*	72.6*	59.6*
O=C(Oc1ccc(/C=N/O)cc1)c1ccccc1Cl	71.1*	5.1	9.3	63.3*	86.1*	-6.4	81.1*	77.1*	93.8*	77.4*	75.4*
